Type in all cases: functional, Mus musculus
Assay [1] can be described thus: Compound was tested in vitro for cytostatic activity against Cloudman melanoma S91 cells at 0.1 uM concentration. A digest of the protocol:
(§1)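 Cloudman melanoma S91 cells (doubling time 36 h), 0.1×10^6 per flask, pre-grown 72 h at 37 °C in Ham's F10 with 15% horse serum, 2.5% fetal bovine serum, 8 mM glutamine, penicillin and streptomycin. Medium then replaced with compound at final 0.1, 0.5 or 1.0 μM, with 0.1% DMSO in test and control. After 72 h more, cells trypsinized and counted. Triplicate cultures; cell number given as % of control.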

The nature of assay [2]: In vitro for cytostatic activity against Cloudman melanoma S91 cells at 1.0 uM concentration. Put shortly:
as §1

Assay [3] can be described thus: Compound was tested in vitro for cytostatic activity against Cloudman melanoma S91 cells at 0.5 uM concentration. Put shortly:
as §1

Regarding `CCNCCCCCCNc1c2ccccc2nc2ccccc12.Cl.Cl`, the “Cell number (% of control)” value in assay [1] worked out at 102%; in assay [2], 7%. Consider `Cl.NCCCN1CCN(CCCNc2c3ccccc3nc3ccccc23)CC1`, for which the entries for the “Cell number (% of control)” value in assay [1] and in assay [2] were 39% and 3%, respectively.

Consider `COc1ccc2nc3cc(Cl)ccc3c(NCCCCCCCCN)c2c1.Cl.Cl.Cl`, for which the “Cell number (% of control)” value in assay [2] was 86%. As to `Cl.c1ccc2c(NCCCNCCCNc3c4ccccc4nc4ccccc34)c3ccccc3nc2c1`, the “Cell number (% of control)” value in assay [1] was 103%; in assay [2], 31%. Turning to `COc1ccc2nc3cc(Cl)ccc3c(NCCCN3CCN(CCCNc4c5ccc(Cl)cc5nc5ccc(OC)cc45)CC3)c2c1.Cl`, the “Cell number (% of control)” value in assay [2] is reported as 43%.

With `COc1ccc2nc3cc(Cl)ccc3c(NCCCN3CCN(CCCN)CC3)c2c1.Cl`, the “Cell number (% of control)” value in assay [2] was 78%. `COc1ccc2nc3cc(Cl)ccc3c(NCCCNCCCNc3c4ccccc4nc4ccccc34)c2c1.Cl`: the “Cell number (% of control)” value was 66% in assay [1] and 3% in assay [2]. Take `Cl.Cl.c1ccc2c(NCCCCCCNc3c4ccccc4nc4ccccc34)c3ccccc3nc2c1`: the “Cell number (% of control)” value in assay [2] is listed as 39%. On to `Cl.c1ccc2c(NCCCN3CCN(CCCNc4c5ccccc5nc5ccccc45)CC3)c3ccccc3nc2c1`, for which the “Cell number (% of control)” value in assay [1] is on record as 24%; in assay [2], 2%. For `COc1ccc2nc3cc(Cl)ccc3c(NCCCCCCN)c2c1.Cl.Cl.Cl`, in that order: 105% and 105%.

With `COc1ccc2nc3cc(Cl)ccc3c(NCCCCCCNc3c4ccccc4nc4ccccc34)c2c1.Cl.Cl.Cl`, the “Cell number (% of control)” value in assay [2] was determined as 49%. Turning to `COc1ccc2nc3cc(Cl)ccc3c(NCCCN3CCN(CCCNc4c5ccccc5nc5ccccc45)CC3)c2c1.Cl`, the “Cell number (% of control)” value in assay [1] was found to be 50%; in assay [2], 20%. For the compound `COc1ccc2nc3cc(Cl)ccc3c(NCCCCCCNc3c4ccc(Cl)cc4nc4ccc(OC)cc34)c2c1.Cl.Cl.Cl.Cl`, the “Cell number (% of control)” value in assay [2] is given as 83%.

As for `COc1ccc2nc3cc(Cl)ccc3c(NCCCCCCCCNc3c4ccccc4nc4ccccc34)c2c1.Cl.Cl.Cl`, the “Cell number (% of control)” value in assay [2] worked out at 44%. Still for that read-out and setting: for `Cl.Cl.c1ccc2c(NCCN3CCNCC3)c3ccccc3nc2c1` the value was 30%.

Take `COc1ccc2nc3cc(Cl)ccc3c(NCCCNCCCNc3c4ccc(Cl)cc4nc4ccc(OC)cc34)c2c1.Cl`: the “Cell number (% of control)” value in assay [1] is reported as 85%; in assay [2], 0%. Besides, in assay [3], the Control was 16%. As for `COc1ccc2nc3cc(Cl)ccc3c(NCCCNCCCN)c2c1.Cl`, in assay [2], the “Cell number (% of control)” value came to 28%. Turning to `Cl.Cl.NCCCCCCNc1c2ccccc2nc2ccccc12`, in assay [2], the “Cell number (% of control)” value was 95%.

Source of the values: ChEMBL document CHEMBL1122502, “9-acridinyl and 2-methoxy-6-chloro-9-acridinyl derivatives of aliphatic di-, tri-, and tetraamines. Chemistry, cytostatic activity, and schistosomicidal activity” (1983).
